Results on five compounds are retold here after ChEMBL document CHEMBL1122488, “synthesis and antitumor activity of 2-deoxyribofuranosides of 3-deazaguanine” (1983).

What all share (assay type): functional
Assay [1] has as its system L1210. Put plainly: Effective dose that produced 50% inhibition of L1210 Leukemia cell growth in culture. The note with it: Mus musculus, read-out: ED50 (the source's name). In a few lines: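 The value is the drug concentration in the culture medium that gave 50% inhibition of L1210 leukemia cell growth, relative to untreated controls, after a 48-h incubation. Results are mean ± standard error.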

Assay [2] concerns Mus musculus. Put plainly: Percentage growth inhibition of mammary adenocarcinoma 16/C in B6C3F1 female mice at 40 mg/kg dose […]. Particulars: sc. In a few lines:
(§1)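 C3H mammary adenocarcinoma 16/C, lung-passed in C3H female mice. Freshly harvested 2- to 4-mm3 fragments were implanted subcutaneously into 18- to 20-g B6C3F1 females on day 0, and the mice were randomized the next day. Drugs were dissolved in 0.2 M phosphate buffer and given ip once daily on days 1-9; controls received 0.2 mL buffer. Tumor weight was estimated from caliper length and width by […].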

Assay [3] concerns Mus musculus. Put plainly: Percentage growth inhibition of mammary adenocarcinoma 16/C in B6C3F1 female mice at 80 mg/kg dose […]. The note with it: sc. In short, it runs like this:
as §1

In assay [4] the test system is Mus musculus. Put plainly: Change in weight on day 9 of mammary adenocarcinoma 16/C in B6C3F1 female mice at 40 mg/kg […]. In short, it runs like this:
as §1

Assay [5] has as its system Mus musculus. The assay can be described thus: Tumor weight on day 17 of C3H mammary adenocarcinoma 16/C in B6C3F1 female mice at 80 mg/kg by subcutaneous administration. Particulars: route intraperitoneal, in the assay text read “intraperitoneal administration” for “subcutaneous administration”. In a few lines: as §1
Assay [6] deals with Mus musculus. The assay can be described thus: Change in weight on day 9 of mammary adenocarcinoma 16/C in B6C3F1 female mice at 80 mg/kg […]. In a few lines:
as §1

Assay [7] deals with Mus musculus. Put plainly: Animals with palpable tumors on day 17 at 80 mg/kg by subcutaneous administration in B6C3F1 female mice; 6/6. The note with it: route intraperitoneal, in the assay text read “intraperitoneal administration” for “subcutaneous administration”. In a few lines:
as §1

The subject of assay [8] is Mus musculus. Put plainly: Tumor weight on day 17 of C3H mammary adenocarcinoma 16/C in B6C3F1 female mice at 40 mg/kg […]. In short, it runs like this: as §1
Assay [9] relates to Mus musculus. The assay can be described thus: Animals with palpable tumors on day 17 at 40 mg/kg by subcutaneous administration in B6C3F1 female mice; 6/6. The note with it: route intraperitoneal, in the assay text read “intraperitoneal administration” for “subcutaneous administration”. In a few lines:
as §1

Assay [10] relates to Mus musculus. The assay can be described thus: Animals with palpable tumors on day 17 at the dose of 100 mg/kg by […] in 6 B6C3F1 female mice; 6/6 animals were with palpable tumors. In a few lines: as §1
Assay [11] deals with Mus musculus. Put plainly: Change in weight of mammary adenocarcinoma 16/C in B6C3F1 female mice at 50 mg/kg […] on day 9. In a few lines: as §1
The subject of assay [12] is Mus musculus. The assay can be described thus: Change in weight of mammary adenocarcinoma 16/C in B6C3F1 female mice at 100 mg/kg […] on day 9. In a few lines: as §1
The test system of assay [13] is Mus musculus. Put plainly: Tumor weight of C3H mammary adenocarcinoma 16/C in B6C3F1 female mice at 100 mg/kg by subcutaneous administration on day 17. The note with it: route intraperitoneal, in the assay text read “intraperitoneal administration” for “subcutaneous administration”. In a few lines: as §1
Assay [14] deals with Mus musculus. Put plainly: Percentage growth inhibition of mammary adenocarcinoma 16/C in B6C3F1 female mice at the dose of 50 mg/kg by subcutaneous administration. Particulars: ip, in the assay text read “intraperitoneal administration” for “subcutaneous administration”. In short, it runs like this: as §1
For assay [15], the system named is Mus musculus. The assay can be described thus: Animals with palpable tumors on day 17 at the dose of 50 mg/kg by […] in 6 B6C3F1 female mice; 6/6 animals were with palpable tumors. In a few lines:
as §1

For assay [16], the system named is Mus musculus. The assay can be described thus: Percentage growth inhibition of mammary adenocarcinoma 16/C in B6C3F1 female mice at the dose of 100 mg/kg by subcutaneous administration. The note with it: ip, in the assay text read “intraperitoneal administration” for “subcutaneous administration”. In a few lines: as §1
Assay [17] relates to Mus musculus. Put plainly: Tumor weight of C3H mammary adenocarcinoma 16/C in B6C3F1 female mice at 50 mg/kg by subcutaneous administration on day 17. Particulars: route intraperitoneal, in the assay text read “intraperitoneal administration” for “subcutaneous administration”. In a few lines: as §1
For assay [18], the system named is Mus musculus. The assay can be described thus: Tumor weight of C3H mammary adenocarcinoma 16/C in B6C3F1 female mice at 80 mg/kg by subcutaneous administration on day 17. Particulars: route intraperitoneal, in the assay text read “intraperitoneal administration” for “subcutaneous administration”. In short, it runs like this: as §1
Assay [19] deals with Mus musculus. Put plainly: Change in weight of mammary adenocarcinoma 16/C in B6C3F1 female mice by subcutaneous administration on day 9. In a few lines: as §1
For assay [20], the system named is Mus musculus. The assay can be described thus: Animals with palpable tumors on day 17 after subcutaneous administration in 6 B6C3F1 female mice; 5/6 animals were with palpable tumors. The note with it: in the assay text read “intraperitoneal administration” for “subcutaneous administration”. In a few lines: as §1
The species entered for assay [21] is Mus musculus. Put plainly: Percentage growth inhibition of mammary adenocarcinoma 16/C in B6C3F1 female mice. In short, it runs like this:
as §1

pEC50: −log10 of the molar value.

As to `Nc1cc2c(ncn2[C@H]2C[C@H](O)[C@@H](CO)O2)c(O)n1`, the pEC50 in assay [1] was 5.05. In [2], this compound returned an inhibition in vivo at 40 mg/kg of 25%. The inhibition in vivo at 80 mg/kg in [3] stood at 69.7%. Further, the Delta weight in assay [4] was determined as 0.58; in assay [6], 1.2. In addition, the Tumor weight in [5] turned out to be 1.09 g; in [8], 2.7 g. Besides, the “Animals with palpable tumor” value in assay [7] and in [9] was 6 in each case.
`Nc1cc2ncn([C@H]3C[C@H](O)[C@@H](CO)O3)c2c(O)n1`: the “Animals with palpable tumor” value in assay [10] and in assay [15] was 6 each time. Moreover, the pEC50 in [1] was 3.02. In addition, the Delta weight in assay [11] is 0.72; in assay [12] it was 0.95. The Tumor weight is on record as 3.5 g in [13] and 2.95 g in assay [17]. Further, in assay [14], the inhibition in vivo at 50 mg/kg stood at 18.1%. For the same compound, 100 mg/kg produced 2.8% inhibition in vivo in [16].
`Nc1cc2c(ncn2[C@@H]2O[C@H](CO)[C@@H](O)[C@H]2O)c(=O)[nH]1`: in assay [1], the pEC50 was 5.15.
For the compound `Nc1cc2ncn([C@@H]3O[C@H](CO)[C@@H](O)[C@H]3O)c2c(=O)[nH]1`, the pEC50 in assay [1] is 3.12.
Regarding `Nc1cc2[nH]cnc2c(=O)[nH]1` [DEZAGUANINE], the Tumor weight in assay [18] is listed as 0.25 g. In addition, the pEC50 in assay [1] was 4.96. The same compound yielded a Delta weight in [19] of 0.06. Also, the “Animals with palpable tumor” value in assay [20] is reported as 5. The same compound displayed an Inhibition in [21] of 93.1%.
